≈ marks a conversion by molar mass, not a printed value. Calls of active or inactive are those of the source. The rule behind the calls is not given here.
Tests used:
[1] = test system: Mycobacterium tuberculosis variant bovis BCG; assay: Inhibition of efflux pump in Mycobacterium bovis BCG infected in macrophages assessed as accumulation of ethidium bromide at 50 uM by measuring increase in fluorescence intensity after 1 hr by flow cytometric assay relative to control; design: Activity: scale not given: the % may be the effect or the level left
[2] = test system: Mycobacterium tuberculosis; assay: Antimycobacterial activity against isoniazid mono-resistant Mycobacterium tuberculosis isolate R73 by two fold serial dilution based fluorescence assay; format: functional
Outline: (§1)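 MGIT 960 (BACTEC) broth assay in 7H9 with 1% OADC and 0.05% Tween 80. Compounds are 10 mM DMSO stocks, two-fold serially diluted, final DMSO ≤1.2%, top concentration 10 µM. Tubes incubated at 37°C with growth units read daily. MIC99 is set against a 1% drug-free growth control tube.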

[3] = test system: Mycobacterium tuberculosis; assay: Antimycobacterial activity against isoniazid mono-resistant Mycobacterium tuberculosis isolate R5401 by two fold serial dilution based fluorescence assay; format: functional; outline: as §1
[4] = test system: Mycobacterium tuberculosis; assay: Antimycobacterial activity against isoniazid mono-resistant Mycobacterium tuberculosis isolate R4965 by two fold serial dilution based fluorescence assay; format: functional; outline: as §1
[5] = test system: Mycobacterium tuberculosis variant bovis BCG; assay: Inhibition of efflux pump in Mycobacterium bovis BCG infected in macrophages assessed as accumulation of ethidium bromide at 25 uM by measuring increase in fluorescence intensity after 1 hr by flow cytometric assay; design: Activity: scale not given: the % may be the effect or the level left
[6] = test system: Mycobacterium tuberculosis variant bovis BCG; assay: Potency index, ratio of compound effect to CPZ effect for inhibition of efflux pump in Mycobacterium bovis BCG
[7] = Selectivity index, ratio of IC50 for CHO cells to MIC99 for isoniazid mono-resistant Mycobacterium tuberculosis isolate R5401; format: toxicity; conditions: hamster, read-out: Selectivity Index
[8] = Selectivity ratio of MIC99 for Mycobacterium tuberculosis H37Rv to MIC99 for isoniazid mono-resistant Mycobacterium tuberculosis isolate R5401; format: functional
[9] = test system: Mycobacterium tuberculosis variant bovis BCG; assay: Inhibition of efflux pump in Mycobacterium bovis BCG infected in macrophages assessed as accumulation of ethidium bromide at 10 uM by measuring increase in fluorescence intensity after 1 hr by flow cytometric assay; design: scale not given: the % may be the effect or the level left

With `O=C(NNCCCN1c2ccccc2CCc2ccccc21)c1ccncc1` as the molecule, how does the inhibition [1] read?
Its inhibition is “Active”.

What about the MIC99 [2] of the same molecule?
Its MIC99 is over 10 µM.

What about the MIC99 [3] of the same molecule?
Its MIC99 is over 10 µM.

And the MIC99 [4]?
Its MIC99 is over 10 µM.

For `O=C(NNCCCN1c2ccccc2Sc2ccc(Cl)cc21)c1ccncc1`, which Activity [5] is on record?
The Activity was 40 to 90%.

What about the MIC99 [2] of the same molecule?
The MIC99 was over 10 µM.

What about the MIC99 [3] of the same molecule?
The MIC99 was over 10 µM.

What about the MIC99 [4] of the same molecule?
Its MIC99 is over 10 µM.

And the Ratio [6]?
Its Ratio is 2.

With `O=C(NNCCCN1c2ccccc2Sc2ccc(Cl)cc21)c1ccccc1` as the molecule, how does the Activity [1] read?
Its Activity is 40 to 90%.

What about the MIC99 [2] of the same molecule?
Its MIC99 is over 10 µM.

What about the MIC99 [4] of the same molecule?
Its MIC99 is over 10 µM.

And the Ratio [6]?
Its Ratio is 2.

For `O=C(NNCCCN1CCC(=C2c3ccccc3Sc3ccccc32)CC1)c1ccncc1`, which MIC99 [2] is on record?
Its MIC99 is over 10 µM.

And the MIC99 [3]?
Its MIC99 is 2.5 µM (≈ 1.14 µg/mL).

What about the MIC99 [4] of the same molecule?
Its MIC99 is over 10 µM.

And the selectivity ratio [7]?
The selectivity ratio was 60.8.

Which MIC99 [2] does the source give for `O=C(NNCCCN1CCN(C(c2ccccc2)(c2ccccc2)c2ccccc2)CC1)c1ccncc1` here?
Its MIC99 is over 10 µM.

And the MIC99 [3]?
The MIC99 was 2.5 µM (≈ 1.26 µg/mL).

What about the MIC99 [4] of the same molecule?
The MIC99 was over 10 µM.

What about the selectivity ratio [7] of the same molecule?
Its selectivity ratio is 78.1.

With `CN(C)CCCN1c2ccccc2Sc2ccc(Cl)cc21` [CHLORPROMAZINE] as the molecule, how does the inhibition [5] read?
Its inhibition is “Active”.

Which Ratio [8] does the source give for `O=C(NNCCCN1CCN(C(c2ccccc2)c2ccccc2)CC1)c1ccncc1` here?
The Ratio was 2.

And the MIC99 [2]?
Its MIC99 is over 10 µM.

What about the MIC99 [3] of the same molecule?
Its MIC99 is 2.5 µM (≈ 1.07 µg/mL).

What about the MIC99 [4] of the same molecule?
Its MIC99 is over 10 µM.

And the selectivity ratio [7]?
Its selectivity ratio is 19.3.

Which MIC99 [2] does the source give for `O=C(NNCCCN1CCN(CC(O)(c2ccccc2)c2ccccc2)CC1)c1ccncc1` here?
Its MIC99 is over 10 µM.

And the MIC99 [3]?
Its MIC99 is 2.5 µM (≈ 1.15 µg/mL).

What about the MIC99 [4] of the same molecule?
Its MIC99 is over 10 µM.

What about the selectivity ratio [7] of the same molecule?
The selectivity ratio was 139.

Which Ratio [8] does the source give for `O=C(NNCCCN1CCC(N2c3ccccc3Sc3ccccc32)CC1)c1ccncc1` here?
The Ratio was 2.

What about the MIC99 [2] of the same molecule?
Its MIC99 is over 10 µM.

What about the MIC99 [3] of the same molecule?
Its MIC99 is 2.5 µM (≈ 1.15 µg/mL).

And the MIC99 [4]?
Its MIC99 is over 10 µM.

What about the selectivity ratio [7] of the same molecule?
The selectivity ratio was 48.8.

With `NNC(=O)c1ccncc1` [ISONIAZID] as the molecule, how does the inhibition [1] read?
Its inhibition is “Active”.

And the MIC99 [3]?
The MIC99 was 2.5 µM (≈ 0.343 µg/mL).

What about the selectivity ratio [7] of the same molecule?
The selectivity ratio was over 35.

Which results are given for `O=C(NNCCCN1c2ccccc2Sc2ccccc21)c1ccccc1`?
Activity [1]: 40 to 90%; MIC99 [2]: > 10 µM; MIC99 [4]: > 10 µM; Ratio [6]: 2

Which MIC99 [2] does the source give for `O=C(NNCCCN1CCC(=C2c3ccccc3Sc3ccc(Cl)cc32)CC1)c1ccncc1` here?
Its MIC99 is over 10 µM.

And the MIC99 [3]?
The MIC99 was 1.25 µM (≈ 0.614 µg/mL).

And the MIC99 [4]?
Its MIC99 is over 10 µM.

And the selectivity ratio [7]?
The selectivity ratio was 237.

For `O=C(NNCCCN1c2ccccc2Sc2ccccc21)c1ccncc1`, which inhibition [1] is on record?
Its inhibition is “Active”.

What about the MIC99 [2] of the same molecule?
The MIC99 was over 10 µM.

And the MIC99 [3]?
Its MIC99 is over 10 µM.

What about the MIC99 [4] of the same molecule?
Its MIC99 is over 10 µM.

For `O=C(NNCCCN1CCN(C2c3ccccc3CCc3ccccc32)CC1)c1ccncc1`, which MIC99 [2] is on record?
The MIC99 was over 10 µM.

What about the MIC99 [3] of the same molecule?
Its MIC99 is over 10 µM.

What about the MIC99 [4] of the same molecule?
The MIC99 was over 10 µM.

For `O=C(NNCCCNCCCN1c2ccccc2Sc2ccccc21)c1ccncc1`, which MIC99 [2] is on record?
The MIC99 was over 10 µM.

And the MIC99 [3]?
The MIC99 was over 10 µM.

And the MIC99 [4]?
Its MIC99 is over 10 µM.

For `O=C(NNCCCNCCCN1c2ccccc2Sc2ccc(Cl)cc21)c1ccncc1`, which MIC99 [2] is on record?
Its MIC99 is over 10 µM.

And the MIC99 [3]?
The MIC99 was over 10 µM.

And the MIC99 [4]?
The MIC99 was over 10 µM.

With `O=C(NNCCCN1CCC(=C2c3ccccc3C=Cc3ccccc32)CC1)c1ccncc1` as the molecule, how does the MIC99 [2] read?
The MIC99 was over 10 µM.

And the MIC99 [3]?
Its MIC99 is 2.5 µM (≈ 1.13 µg/mL).

And the MIC99 [4]?
Its MIC99 is over 10 µM.

And the selectivity ratio [7]?
Its selectivity ratio is 59.2.

For `O=C(NNCCCN1CCC(N2c3ccccc3Sc3ccc(Cl)cc32)CC1)c1ccncc1`, which Activity [9] is on record?
The Activity was 40 to 90%.

What about the MIC99 [2] of the same molecule?
The MIC99 was over 10 µM.

And the MIC99 [3]?
The MIC99 was 1 µM (≈ 0.494 µg/mL).

What about the MIC99 [4] of the same molecule?
The MIC99 was over 10 µM.

What about the selectivity ratio [7] of the same molecule?
Its selectivity ratio is 37.

What about the Ratio [6] of the same molecule?
The Ratio was 2.

Reference: ChEMBL document CHEMBL4184228, “Reversed isoniazids: Design, synthesis and evaluation against Mycobacterium tuberculosis” (Bioorg Med Chem, 2018)
